MsrA act – bovine MsrA enzyme activators, primary screen, biochemical, absorbance, HTS | activation, % at 10.6 µM | AID 602163, 2012 | actives 0.3% (n = 360,000) | Methionine sulfoxide reductase A (Bos taurus) | purified bovine MsrA, absorbance read-out; in the data active = activation above about 7.5%;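 note: 0% = vehicle and 100% = reference activator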
proCasp7 act – procaspase-7 activators, primary screen, counter-screen for procaspase-3 activator project, biochemical, absorbance, HTS, human | actives 0.093% (n = 330,000) | activation, % at 8.5 µM | AID 463210, 2010 | recombinant procaspase-7, Ac-DEVD-pNA absorbance 405 nm; D23A/D198A/D206A triple mutant, cannot self-cleave; scale: DMSO 0, 5 µM enzyme 100 | Caspase-7 (Homo sapiens), P55210;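 active = percent activation above the screen-wide mean plus 3 SD, cut at about 25% in these data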
Target sequence (P55210 whole entry D23A/D198A/D206A): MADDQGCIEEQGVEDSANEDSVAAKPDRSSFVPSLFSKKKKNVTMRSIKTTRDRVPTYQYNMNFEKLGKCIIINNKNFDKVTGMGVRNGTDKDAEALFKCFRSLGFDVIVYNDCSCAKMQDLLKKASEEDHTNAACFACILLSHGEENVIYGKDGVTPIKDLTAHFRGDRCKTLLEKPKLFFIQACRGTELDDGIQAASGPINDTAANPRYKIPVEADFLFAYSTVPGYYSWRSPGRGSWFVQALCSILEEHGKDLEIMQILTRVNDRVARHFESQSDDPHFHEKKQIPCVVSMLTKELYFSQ
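Material: Procaspase-7 triple mutant (PC-7 D3A) | Quantity: 2 µM procaspase-7 mutant as dispensed | Reagent: DEVD-pNA substrate | Times: 1 h preincubation, 2 h reaction | Technique: 405 nm absorbance of p-nitroaniline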
proCasp3 act – activators of human procaspase-3 D3A mutant, primary screen, biochemical, absorbance, PC-3 D3A mutant, single concentration; Caspase-3 (Homo sapiens), P42574; recombinant procaspase-3 D3A, Ac-DEVD-pNA absorbance 405 nm; activation, % at 8.5 µM; actives 0.11% (n = 330,000);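 active = activation above the mean of all tested compounds plus 3 SD, cut at about 21% in these data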;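 note: 0% = DMSO alone and 100% = DMSO wells spiked with extra 5 µM PC-3 D3A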
Target sequence (P42574 whole entry D9A/D28A/D175A): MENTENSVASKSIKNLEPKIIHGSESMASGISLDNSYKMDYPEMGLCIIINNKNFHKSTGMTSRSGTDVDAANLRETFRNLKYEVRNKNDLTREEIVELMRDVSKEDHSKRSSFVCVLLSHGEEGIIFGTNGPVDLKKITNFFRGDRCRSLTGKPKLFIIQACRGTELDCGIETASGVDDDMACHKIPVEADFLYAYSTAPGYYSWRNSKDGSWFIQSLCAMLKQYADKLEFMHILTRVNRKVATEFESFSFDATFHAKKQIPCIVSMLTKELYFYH
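assay system = Procaspase-3 D3A mutant | signal = absorbance at 405 nm, 0 and 120 min | times = 1 h preincubation plus 2 h reaction at 25 °C | repeats = single replicate | read-out = % activation between DMSO and enzyme-spiked controls | medium = Zinc-free HEPES saline buffer with Triton X-100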
A1 inh – caspase 3/7 activation in MEF A1-2A-BIM cells, primary screen, A1 inhibitor project, cell-based, luminescence, HTS. actives 0.066% (n = 330,000). caspase activation, % (no concentration beside the values). Caspase-Glo 3/7 luminescence, 3 h; percent of clofoctol response, vehicle zero;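 active = over half of replicate activation scores above 10%, or exactly half above 10 with the replicate mean above 10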
MsrA inhibitor – bovine MsrA enzyme inhibitors, primary screen, biochemical, absorbance, HTS; Methionine sulfoxide reductase A (Bos taurus); purified bovine MsrA, absorbance read-out; inhibition, % at 15.5 µM; actives 0.75% (n = 360,000); AID 651718, 2012;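 note: 0% = vehicle wells with enzyme and 100% = reference inhibitor wells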
MsrA inh confirm – bovine MsrA inhibitors, retest, confirmation, biochemical, absorbance, HTS | shares compounds with MsrA inhibitor | purified bovine MsrA, absorbance read-out | actives 41% (n = 2,300) | inhibition, % at 15.5 µM;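 note: coupled to thioredoxin reductase with NADPH and selenocystamine and DMSO as substrate; 0% = vehicle only and 100% = full effect of reference inhibitor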
The depositor's hits bear a star; . = no result given. A selection: hits, their analogues and other compounds. The true share with any hit is near 1.2%. Cut-off read from the data, not from the text of the source, unless noted: active = inhibition above about 4.5%; inactive = the rest.

SMILES | MsrA act | proCasp7 act | proCasp3 act | A1 inh | MsrA inhibitor | MsrA inh confirm
Nc1ccc(-c2nc3ncccc3o2)c(O)c1 | -7 | -29 | -14 | -3 | 9.8* | 7.2*
CCOC(=O)c1cccc(S(=O)(=O)N(CCO)Cc2cc3cc(OC)ccc3[nH]c2=O)c1 | -5 | 6 | 4 | . | . | .
CCCNC(=O)COC(=O)/C=C/c1ccc(C)o1 | -2 | 1 | 4 | 0 | 5.8* | 5.5*
COc1cccc2c1Oc1cc([N+](=O)[O-])cc(N(C)C(C)=O)c1C=C2 | -8 | 6 | -7 | 1 | 15* | 11*
CCOC(=O)C1CSCCS(=O)(=O)N1Cc1ccccc1C (configuration not stated) | . | . | . | . | 2 | .
O=C(NCc1ccccc1)[C@@H]1CCCN1C(=O)[C@H]1CCCN1C(=O)c1ccc(Cl)cc1 | . | . | . | . | 0 | .
CC(C)(C(N)=O)N1CCN(c2ncc(C(F)(F)F)cc2Cl)CC1 | 1 | 6 | 0 | 0 | 0 | .
CSc1c(N(C)C)c(=O)c1=S | . | . | . | . | 5.2* | 4
Cc1cc(/C=C(\C#N)C(=O)NCCc2c[nH]c3ccccc23)c(C)n1C | -11 | 16 | -5 | 0 | 2 | .
Nc1ccccc1C(=O)N=Nc1[nH]c(N)c2ccccc12 | -5 | 10 | 5 | -1 | 5.4* | 4
O=C(NCCN1C(=O)S/C(=C\c2ccc(OC(F)F)cc2)C1=O)c1cnccn1 | -7 | -3 | -15 | 1 | 5.1* | 2
CCC(=O)Nc1c(S(=O)(=O)c2ccccc2)c2nc3ccccc3nc2n1C(C)c1ccccc1 (configuration not stated) | -7 | -23 | 6 | 0 | 3 | .
CCOc1ccc(C2CC(=O)c3c([nH]c(C(=O)OC)c3C)C2)cc1OC (configuration not stated) | -4 | 8 | 2 | 1 | -1 | .
CCc1nnc(NC(=O)c2ccncc2)s1 | -2 | -1 | 3 | 0 | 5.6* | 0
O=C(O)CCCNC(=O)CC1S/C(=N/N=C/c2ccccc2O)NC1=O (configuration not stated) | -7 | 10 | 5 | 0 | 4.8* | 4
CC(=O)C1=C(O)C(=O)N(c2cc(C(C)(C)C)on2)C1c1ccc(Br)cc1 (configuration not stated) | 1 | -6 | 2 | -1 | 4.9* | 2
COCCn1c(=NC(=O)c2sc3ccccc3c2Cl)sc2cc(S(N)(=O)=O)ccc21 | -6 | -1 | 0 | 0 | -1 | .
COc1cc(CNC(=O)C2CC(O)CN2C(=O)Nc2ccccc2)cc(OC)c1OC (configuration not stated) | -7 | . | . | . | 0 | .
O=C(/C=C/c1ccc(Br)cc1)NC(=O)c1ccccc1O | -1 | 1 | -5 | 0 | 2 | .
CCc1ccc(OCC(=O)OCC(=O)c2ccc3c(c2)NC(=O)CO3)cc1 | -2 | 0 | -1 | -1 | 0 | .
COc1cc(/C=C/C(=O)Nc2ccc3[nH]c(=O)[nH]c3c2)cc(OC)c1OC | -6 | 10 | 1 | 1 | 5.6* | 3
O=C1C(=O)N(CCCn2ccnc2)C(c2ccc(Cl)cc2)/C1=C(\O)c1ccc2c(c1)OCCO2 (configuration not stated) | -5 | -20 | -8 | -2 | 9.1* | 1
COc1ccccc1CCn1cnc(-c2ccccc2OC)c1CC(C)C | . | . | . | . | 0 | .
Cc1nc(Cl)cc(N/N=C/c2ccc(O)cc2O)n1 | -9 | -9 | -13 | -8 | 5.7* | 6.2*
O=[N+]([O-])c1cc(S(=O)(=O)NCc2ccco2)ccc1NN=Cc1ccccn1 | . | . | . | . | 0 | .
SMILES | MsrA act | proCasp7 act | proCasp3 act | A1 inh | MsrA inhibitor | MsrA inh confirm
Cn1cnc([N+](=O)[O-])c1Sc1nc(N)nc2c1ncn2C1CC(O)C(CO)O1 (configuration not stated) | -1 | . | . | . | 5.5* | 3
O=C(N/N=C/c1ccncc1)c1cc2ccccc2o1 | -3 | -10 | 3 | 0 | 5.8* | 4
NC(=S)Nc1ccc(S(=O)(=O)c2ccc(NC(N)=S)cc2)cc1 | -1 | 0 | 1 | 0 | 1 | .
CC(C)(C)c1ccc(C(=O)/C=C2\NC(=O)CS2)cc1 | -12 | -5 | 5 | -3 | 5.1* | 4
Nc1c(C=C2C=CC(=O)C=C2)c(=O)nc2sc(CC(=O)N3CCCC3)nn12 | -2 | -5 | 1 | 0 | 4.7* | 0
CCCCOCCCNC(=O)C[C@H]1C[C@@]2(C(=O)OC)C(=C[C@H](C(C)(C)C)O[C@@H]2C)N(Cc2ccc3c(c2)OCO3)C1=O | . | . | . | . | 1 | .
COc1cccc(-c2nc3ccccc3c(=O)o2)c1 | -4 | -4 | 7 | -5 | 1 | .
O=C(NCCN1C(=O)S/C(=C\c2ccccc2Cl)C1=O)C1=COCCO1 | -2 | -6 | 1 | 0 | -1 | .
Oc1ccc(/C=N/N=C/c2ccc(O)c(O)c2)cc1O | -6 | -9 | -10 | -2 | 4.7* | 6.4*
O=C(N/N=C/c1ccc(O)c(O)c1)c1ccc(-n2cnnn2)cc1 | -3 | 6 | 16 | 0 | 4.8* | 4.6*
COC(=O)c1cc(=O)nc(NN=C(C)C)s1 | . | . | . | . | 2 | .
COC(=O)[C@@]1(Cc2ccc(F)cc2)[C@H]2c3cc(C(=O)N(C)C)n(CCCNc4ncc(C(F)(F)F)cc4Cl)c3C[C@H]2CN1C(=O)c1ccccc1 | -3 | . | . | . | 1 | .
Cc1nc(NC(=O)c2ccc(Br)s2)sc1C(=O)N(C)C | -13 | -3 | 1 | -3 | 5.0* | 2
CN(C)c1ccc(/C=N/NC(=O)CNC(=O)/C=C/c2ccco2)cc1 | -7 | 0 | 5 | 1 | 6.7* | 7.1*
COc1ccc(N2CCN(C(=O)CCS(=O)(=O)c3ccc(OC)cc3)CC2)cc1 | -3 | -13 | 6 | 0 | 0 | .
COc1ccc(C(=O)N2CCN(c3cnn(-c4ccccc4)c(=O)c3Cl)CC2)cc1 | -5 | -7 | -4 | 1 | 4.7* | 1
CC(C)c1[nH]nc2c1C(c1ccccc1)N(c1ccccc1)C2=O (configuration not stated) | . | . | . | . | 0 | .
CCCCS(=O)(=O)N1CCCc2nc(-c3ccc(OC)cc3)ccc21 | . | . | . | . | 0 | .
CSc1ccc(Oc2cccc3c2S(=O)(=O)N(C2CC2)C[C@@H](COCc2ccccc2)O3)cc1C | . | . | . | . | 0 | .
COc1ccc(/C=C/C(=O)Nc2nc(C)c(C(=O)N(C)C)s2)cc1 | -6 | -9 | 1 | -1 | 5.4* | 6.5*
CCN(CC)c1ccc(C(=O)c2ccccc2C(=O)O)c(O)c1 | -4 | -5 | -5 | 2 | 4.7* | 4.8*

Assay outcomes from PubChem BioAssay.
